Activity calls are given as the source filed them. No cut-off for these calls is given here.
Assays:
[1] = Clearance in Wistar rat at 1 mg/kg, iv by LC-MS/MS analysis; format: ADME, organism-based; conditions: in vivo
Summary of the method: (§1)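 Male Wistar rats with jugular vein catheter, fasted overnight; dosed p.o. by gavage in olive oil or i.v. via catheter in 50% DMSO. Blood drawn from conscious unrestrained rats 5 min before dosing, then 5, 15, 30 min and 1–8 h after. Volume replaced with heparinized saline. Rats fed after 4 h sample. n = 3 per route.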

[2] = Volume of distribution in Wistar rat at 1 mg/kg, iv by LC-MS/MS analysis; format: ADME, organism-based; conditions: in vivo; summary of the method: as §1
[3] = Stability of the compound in rat plasma at 1 mM measured after 4 hrs by LC-MS analysis; format: ADME, cell-free
Summary of the method: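 Compound added to rat plasma from 1 mM DMSO stock (stock concentration) and incubated at 37 °C. Samples taken at 0, 5, 15, 30, 60, 120 and 240 min, quenched in MeCN/H₂O 9:1, centrifuged and analyzed by LC-MS. Plasma activity checked with SLIGRL-NH₂.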

[4] = molecular target: T1, C3a anaphylatoxin chemotactic receptor (Homo sapiens) (UniProt Q16581); experiment: Potency index, ratio of SB290157 IC50 to test compound IC50 for antagonist activity at C3a receptor in human LAD2 cells assessed as inhibition of C3a-induced beta-hexosaminidase release; format: cell-based
T1 sequence (whole entry): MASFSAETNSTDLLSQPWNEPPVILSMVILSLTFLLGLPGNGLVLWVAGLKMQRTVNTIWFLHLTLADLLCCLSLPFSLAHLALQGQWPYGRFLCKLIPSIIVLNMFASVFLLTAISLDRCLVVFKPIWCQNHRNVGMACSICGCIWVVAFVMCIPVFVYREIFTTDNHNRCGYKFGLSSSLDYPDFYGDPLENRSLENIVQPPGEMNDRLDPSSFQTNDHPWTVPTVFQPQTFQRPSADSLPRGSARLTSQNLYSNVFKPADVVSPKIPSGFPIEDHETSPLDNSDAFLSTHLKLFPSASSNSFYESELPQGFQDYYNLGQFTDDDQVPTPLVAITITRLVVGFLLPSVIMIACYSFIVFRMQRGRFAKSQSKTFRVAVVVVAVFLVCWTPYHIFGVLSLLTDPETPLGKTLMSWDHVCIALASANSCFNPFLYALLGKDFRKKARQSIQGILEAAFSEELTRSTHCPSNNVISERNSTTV

Rattus norvegicus = experiment: Antiinflammatory activity in Wistar rat model of BR103-induced paw edema assessed as inhibition of activation/degranulation of mast cells at 10 mg/kg, po administered via gavage pretreated for 2 hrs followed by BR103 challenge and measured after 30 mins by tryptase staining-based microscopic analysis; format: functional, organism-based
Summary of the method: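 Male Wistar rats 7–8 weeks old, given 10 mg/kg p.o. in olive oil 2 h before i.pl. BR103 (350 μg/paw). Sham/control received olive oil. Left paw plantar tissue taken 30 min after agonist and fixed in formalin. Frozen 5 μm sections stained with alcian blue/safranin O, or immunostained for tryptase, histamine or ED1. Positive cells quantified; n = 5 per group, one-way ANOVA.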

[5] = Stability of the compound in rat liver microsomes at 1 uM preincubated for 5 mins followed by NADPH addition and measured after 1 hr by LC-MS/MS analysis; format: ADME, Microsome
Summary of the method: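 Compound at 1 μM in 100 mM phosphate buffer, pH 7.4 (0.1% DMSO), was incubated with rat liver microsomes […] at 37 °C before further NADPH was added. Aliquots taken at 0, 5, 15, 30 and 60 min were quenched in MeCN/H₂O (9:1), centrifuged and analysed by LC-MS/MS. Microsomal activity was confirmed in parallel with SLIGRL-NH₂; n = 3.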

[6] = molecular target: T1, C3a anaphylatoxin chemotactic receptor (Homo sapiens); experiment: Potency index, ratio of SB290157 IC50 to test compound IC50 for antagonist activity at C3a receptor in human MDM cells; format: cell-based
[7] = molecular target: T2, C3a anaphylatoxin chemotactic receptor (Homo sapiens, UniProt Q16581); experiment: Agonist activity at C3a receptor in human MDM cells assessed as induction of intracellular calcium release measured at 1 sec interval for => 200 secs by Fluo-3 AM dye-based FLIPR assay; format: cell-based
T2 sequence (Q16581 whole entry): T1 sequence (whole entry)
Summary of the method: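 HMDMs were differentiated from CD14⁺ monocytes with M-CSF (100 ng/mL) for 7 days and seeded overnight at 5 × 10⁴ cells/well. Cells were loaded with 4 μM Fluo-3 AM for 1 h at 37 °C, then placed in HBSS with 2.5 mM probenecid and 20 mM HEPES, pH 7.4. Agonist was added on FLIPR and read at ex 495/em 520 nm. EC50 is relative to the maximum from 1 μM C3a; n ≥ 3.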

[8] = molecular target: T3, C5a anaphylatoxin chemotactic receptor 1 (Homo sapiens) (UniProt P21730); experiment: Antagonist activity at C5a receptor in human MDM cells assessed as inhibition of C5a-induced intracellular calcium release preincubated for 30 mins followed by C5a addition and measured at 1 sec interval for => 200 secs by Fluo-3 AM dye-based FLIPR assay; format: functional, cell-based
T3 sequence (whole entry): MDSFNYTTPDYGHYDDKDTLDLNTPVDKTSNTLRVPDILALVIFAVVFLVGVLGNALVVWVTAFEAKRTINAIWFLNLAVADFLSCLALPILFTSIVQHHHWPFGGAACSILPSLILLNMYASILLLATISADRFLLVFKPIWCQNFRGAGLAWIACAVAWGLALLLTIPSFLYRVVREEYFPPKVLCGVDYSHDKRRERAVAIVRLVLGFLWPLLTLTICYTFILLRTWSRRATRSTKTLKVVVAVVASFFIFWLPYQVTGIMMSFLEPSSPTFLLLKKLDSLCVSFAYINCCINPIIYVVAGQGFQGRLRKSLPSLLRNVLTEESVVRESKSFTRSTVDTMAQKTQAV
Summary of the method: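 HMDMs from CD14+ monocytes after 7 days in M-CSF; 5 × 10⁴ cells/well seeded overnight. Cells loaded 1 h at 37 °C with 4 μM Fluo-3 AM, then washed into HBSS with 2.5 mM probenecid and 20 mM HEPES, pH 7.4. Antagonist preincubated 30 min at 37 °C before C5a. Fluorescence (ex 495/em 520 nm) read every 1 s for ≥200 s.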

[9] = AUC (0 to 8 hrs) in Wistar rat at 10 mg/kg, po by LC-MS/MS analysis; format: ADME, organism-based; parameters: dose 10 mg/kg, time < 8 hr, route oral; conditions: in vivo; summary of the method: as §1
[10] = Elimination half-life in Wistar rat at 1 mg/kg, iv by LC-MS/MS analysis; format: ADME, organism-based; conditions: in vivo, read-out: beta t1/2; summary of the method: as §1
[11] = molecular target: T2, C3a anaphylatoxin chemotactic receptor; experiment: (§2) Antagonist at C3a receptor in human LAD2 cells assessed as inhibition of C3a-induced beta-hexosaminidase release preincubated for 30 mins followed by C3a addition; format: cell-based
Summary of the method: (§3)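 LAD2 mast cells grown with SCF, 1 × 10⁴ cells/well seeded overnight and presensitized overnight with IgE (100 ng/mL). Compounds preincubated 30 min at 37 °C in 0.1 M HEPES pH 7.4, then C3a added and β-hexosaminidase release measured. IC50 is concentration inhibiting 50% of release induced by 100 nM C3a; n ≥ 3.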

[12] = molecular target: T1, C3a anaphylatoxin chemotactic receptor (Homo sapiens); experiment: as §2; format: cell-based; summary of the method: as §3

**Q.** Which results are given for `Cc1cc(C(c2ccc(Cl)cc2)c2ccc(Cl)cc2)sc1C(=O)N[C@@H](CCCNC(=N)N)C(=O)O`?
**A.** clearance [1]: 4.4 mL/min/kg; Vd [2]: 0.1 L; Stability [3]: Stable; Ratio IC50 [4]: 100; Activity (Rattus norvegicus): Active; Stability [5]: Stable; Ratio IC50 [6]: 100; EC50 ([7]; read-out: EC50): > 100 µM; EC50 ([7]; read-out: pEC50 (converted)): > 100 µM; inhibition [8]: inactive; AUC(0-t) at 8 h [9]: 478 ng·h/mL; half-life [10]: 3.18 h; IC50 [11]: 0.008 µM; inhibition [12]: Dose-dependent effect
